Published values collected from several papers.
Lines come from different studies, so protocols differ.
Cell line: MCF7
Read-out: cell growth or viability

O=C(Nc1ccccc1OS(=O)(=O)c1ccc(F)cc1)c1ccc2ncccc2c1  viability (MTT; 100 µM, 24 h): 85.6%
COc1cccc2c1C(=O)c1c(O)c3c(c(O)c1C2=O)C[C@@](O)(C(=O)CO)C[C@@H]3O[C@H]1C[C@H](N)[C@H](O)[C@H](C)O1  IC50 (MTT; 48 h): 0.8 µM
COC(=O)[C@]1(O)C[C@@H](O)[C@@H](O)[C@H](OC(=O)/C=C/c2ccc(O)c(O)c2)C1  IC50 (WST-1): 10.2 µM
O=c1[nH]cc(F)c(=O)[nH]1  CC50 (crystal violet; 72 h): 641 µM
CC(C)(C)CC(C)(C)Nc1c(-c2cccnc2)nc2ncccn12  viability (MTT; 25 µM, 48 h): 93.9%
COc1cc(O)c(CC=C(C)C)c2c1C(=O)CC(c1ccc(O)cc1)O2 (stereo not drawn)  IC50 (MTT; 48 h): > 100 µM
COc1ccc(-c2nc3ncccn3c2NC(C)(C)CC(C)(C)C)cc1O  viability (MTT; 25 µM, 48 h): 65.3%
CC1(C)CC[C@]2(C)CC[C@]3(C)[C@H]4CC=C5[C@@H](CC[C@H](O)C5(C)C)[C@]4(C)CC[C@@]3(C)[C@@H]2C1  IC50 (WST-1): 28.4 µM
CC(C)(C)CC(C)(C)Nc1c(-c2cccc(C#N)c2)nc2ncccn12  viability (MTT; 25 µM, 48 h): 73.6%
C=C(C)[C@H](CC=C(C)C)Cc1c(O)cc(O)c2c1O[C@H](c1ccccc1O)CC2=O  IC50 (MTT; 48 h): 21.3 µM
COc1cc2c(OC)nc3c4cc5c(cc4cc(OCCN4CCC(N6CCCCC6)CC4)c3c2cc1OC)OCO5  GI50 (MTT): 12 µM
C=C(C)[C@H](CC=C(C)C)Cc1c(O)cc(OC)c(C(=O)/C=C/c2ccc(O)cc2O)c1O  IC50 (MTT): 23 µM
COc1cc2c(OC)nc3c4cc5c(cc4cc(OC(C)=O)c3c2cc1OC)OCO5  GI50 (MTT): 4.5 µM
C/C=C(/C)C(=O)O[C@@H]1[C@H](OC(C)=O)c2c(ccc3ccc(=O)oc23)OC1(C)C  IC50 (WST-1): 39.1 µM
COc1cccc2c1C(=O)c1c(O)c3c(c(O)c1C2=O)C[C@@](O)(C(=O)CO)C[C@@H]3O[C@H]1C[C@H](N)[C@H](O)[C@H](C)O1  viability (MTT; 10 µM, 24 h): 11.8%
